Data taken from ChEMBL document CHEMBL1140356, “Developing microcolin A analogs as biological probes” (Bioorg Med Chem Lett, 2005).

Experiments:
P388 [1] = test: Cytotoxicity against P-388 cell line (mouse T-cell leukemia cells); format: functional, cell-based
How it was run: (§1)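 Growth-inhibition assay on cultured cells, reported as IC50. […] used primary mouse lymphocytes, either PMA/ionomycin-stimulated or in a mixed lymphocyte reaction. C2C12 are nontransformed mouse myoblasts. BAE are primary bovine aortic endothelial cells.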

EL4 [2] = test: Cytotoxicity against EL-4 cell line (mouse thymoma cells); format: functional, cell-based; how it was run: as §1
EL4 [3] = test: Cytotoxicity against mouse thymoma cells (EL-4 cell lines); format: functional, cell-based; how it was run: as §1
[4] = Cytotoxicity against C2C12 cell line (mouse myoblast cells); format: functional, cell-based; how it was run: as §1
Jurkat = test: Cytotoxicity against Jurkat cell line (human T-cell leukemia cells); format: functional, cell-based; how it was run: as §1
[5] = Cytotoxicity against mouse PMA ionomycin-stimulated lymphocytes; format: functional; how it was run: as §1
Mus musculus = organism: Mus musculus; test: Cytotoxicity against mouse mixed lymphocyte reaction; format: functional; how it was run: as §1
N1E-115 = test: Cytotoxicity against N1E-115 cell line (mouse neuroblastoma cells); format: functional, cell-based; how it was run: as §1
[6] = Cytotoxicity against BAE cell line (bovine aortic endothelial cells); format: functional, cell-based; details: Bos taurus; how it was run: as §1
P388 [7] = test: Cytotoxicity against P-388 cell line (mouse T-cell leukemia); format: functional, cell-based
How it was run: (§2)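 Cell proliferation inhibition measured in cultured cells; value reported as IC50.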

EL4 [8] = test: Cytotoxicity against EL-4 cell line (mouse thymoma); format: functional, cell-based; how it was run: as §2

Work on `CCCCCCCC(=O)N(C)[C@@H](CC(C)C)C(=O)N[C@H](C(=O)N(C)[C@H](C(=O)N1C[C@@H](O)C[C@H]1C(=O)N1C(=O)C=C[C@H]1C)C(C)C)C(C)OC(C)=O` (some centres undefined) yielded an IC50 (P388 [1]) of 7000 nM and an IC50 (EL4 [2]) of 6000 nM.
Compound `CCCCCCCC(=O)N(C)[C@@H](CC(C)C)C(=O)N[C@H](C(=O)N(C)[C@H](C(=O)N1C[C@@H](O)C[C@H]1C(=O)N1C(=O)C=C[C@@H]1C)C(C)C)C(C)OC(C)=O` (some centres undefined) has an IC50 (P388 [1]) of 66.7 nM, an IC50 (EL4 [3]) of 45.6 nM and an IC50 [4] of 43.4 nM. It also gave an IC50 (Jurkat) of 39.4 nM, an IC50 [5] of 30.3 nM and an IC50 (Mus musculus) of 32.8 nM. The IC50 (N1E-115) was 35.9 nM and the IC50 [6] was 36.7 nM.
For `CC(=O)OC(C)[C@H](NC(=O)[C@H](CC(C)C)N(C)C(=O)CCOCCOCCOCCOCCNC(=O)CCCC[C@@H]1SC[C@@H]2NC(=O)N[C@@H]21)C(=O)N(C)[C@H](C(=O)N1C[C@@H](O)C[C@H]1C(=O)N1C(=O)C=C[C@@H]1C)C(C)C` (some centres undefined), the IC50 (P388 [7]) was 10000 nM and the IC50 (EL4 [8]) was 10000 nM.
With `CCCCCCCC(=O)N(C)[C@@H](CC(C)C)C(=O)N[C@H](C(=O)N(C)[C@H](C(=O)N1CCC[C@H]1C(=O)N1C(=O)C=C[C@@H]1C)C(C)C)C(C)OC(C)=O` (some centres undefined) the IC50 (P388 [1]) was 5000 nM and the IC50 (EL4 [2]) was 6000 nM.
